# Measured values from ChEMBL document CHEMBL1932969, “Acyl derivatives of boswellic acids as inhibitors of NF-κB and STATs” (Bioorg Med Chem Lett, 2012).
# Active and inactive are the calls of the source. The calls are words filed in the database; no cut-off is given here.
# Experiments:
# [1] = target: Signal transducer and activator of transcription 3 (Homo sapiens) (UniProt P40763); experiment: Inhibition of STAT3 Thr705 phosphorylation in p53-deficient human HL60 cells at 20 to 50 uM after 6 hrs by Western blot analysis; type: cell-based; settings: HL-60
# [2] = system: DU-145; experiment: Anticancer activity against human DU145 cells assessed as growth inhibition at 50 uM after 48 hrs by SRB assay; type: functional; settings: DU-145, 48 h, read-out: GI
# Outline: (§1)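 Cells exposed to test compounds at 50 µM for 48 h. Read-out is percent growth inhibition, with SEM given. 5-Fluorouracil and adriamycin serve as reference agents.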
# [3] = system: HT-29; experiment: Anticancer activity against human HT-29 cells assessed as growth inhibition at 50 uM after 48 hrs by SRB assay; type: functional; settings: HT-29, 48 h, read-out: GI; outline: as §1
# [4] = system: HL-60; experiment: Induction of apoptosis in p53-deficient human HL60 cells assessed as apoptotic cells at 50 uM after 6 hrs by FITC-conjugated annexinV/PI-based flow cytometric analysis (reference value: 5 %); type: functional
# Outline: (§2)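 HL-60 cells incubated with each analog at 50 µM for 6 h, stained with annexin V-FITC/propidium iodide and analysed by flow cytometry. Lower right quadrant is apoptotic, upper right post-apoptotic, upper left necrotic. Three experiments, with representative dot plots shown.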
# [5] = target: T1, Signal transducer and activator of transcription 5A (Homo sapiens) (UniProt P42229); experiment: Inhibition of STAT5 Tyr694/699 phosphorylation in p53-deficient human HL60 cells at 20 to 50 uM after 6 hrs by Western blot analysis; type: cell-based; settings: HL-60
# T1 sequence (whole entry): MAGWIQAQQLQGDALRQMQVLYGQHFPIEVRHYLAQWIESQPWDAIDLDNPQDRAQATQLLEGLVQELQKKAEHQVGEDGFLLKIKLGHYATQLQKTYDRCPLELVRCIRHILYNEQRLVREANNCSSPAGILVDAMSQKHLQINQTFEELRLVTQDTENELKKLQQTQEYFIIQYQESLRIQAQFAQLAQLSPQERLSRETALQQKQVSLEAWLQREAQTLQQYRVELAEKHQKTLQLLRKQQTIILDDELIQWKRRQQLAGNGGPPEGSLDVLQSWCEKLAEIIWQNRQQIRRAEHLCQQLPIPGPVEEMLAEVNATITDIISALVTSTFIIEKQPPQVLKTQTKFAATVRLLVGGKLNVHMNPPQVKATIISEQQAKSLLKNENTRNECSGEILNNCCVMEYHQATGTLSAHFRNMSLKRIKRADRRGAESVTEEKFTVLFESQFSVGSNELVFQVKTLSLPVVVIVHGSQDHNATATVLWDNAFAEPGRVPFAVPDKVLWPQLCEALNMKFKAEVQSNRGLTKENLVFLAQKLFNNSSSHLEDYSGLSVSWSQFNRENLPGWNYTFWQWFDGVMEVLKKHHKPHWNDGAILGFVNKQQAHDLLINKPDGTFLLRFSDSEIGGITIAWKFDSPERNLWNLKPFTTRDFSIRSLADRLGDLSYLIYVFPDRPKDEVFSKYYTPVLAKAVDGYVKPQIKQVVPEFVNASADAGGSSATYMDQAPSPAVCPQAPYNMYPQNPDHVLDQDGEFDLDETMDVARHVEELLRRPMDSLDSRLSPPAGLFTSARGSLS
# [6] = system: HL-60; experiment: Induction of apoptosis in p53-deficient human HL60 cells at 50 uM after 6 hrs by FITC-conjugated annexinV/PI-based flow cytometric analysis; type: functional; outline: as §2
# [7] = target: Transcription factor p65 (Homo sapiens) (UniProt Q04206); experiment: Inhibition of NF-kappaB p65 subunit protein expression in p53-deficient human HL60 cells at 20 uM after 6 hrs by Western blot analysis; type: cell-based; settings: HL-60
# Outline: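 HL-60 cells treated with or without compound (20 and 50 µM) for 6 h. Total cell lysates (70 µg protein) are run on 10% SDS–PAGE and immunoblotted for NF-κB p50 and p65.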
# [8] = system: SW-620; experiment: Anticancer activity against human SW620 cells assessed as growth inhibition at 50 uM after 48 hrs by SRB assay; type: functional; settings: SW-620, 48 h, read-out: GI; outline: as §1
# [9] = target: T2, Signal transducer and activator of transcription 6 (Homo sapiens) (UniProt P42226); experiment: Inhibition of STAT6 Tyr641 phosphorylation in p53-deficient human HL60 cells at 20 to 50 uM after 6 hrs by Western blot analysis; type: cell-based; settings: HL-60
# T2 sequence (whole entry): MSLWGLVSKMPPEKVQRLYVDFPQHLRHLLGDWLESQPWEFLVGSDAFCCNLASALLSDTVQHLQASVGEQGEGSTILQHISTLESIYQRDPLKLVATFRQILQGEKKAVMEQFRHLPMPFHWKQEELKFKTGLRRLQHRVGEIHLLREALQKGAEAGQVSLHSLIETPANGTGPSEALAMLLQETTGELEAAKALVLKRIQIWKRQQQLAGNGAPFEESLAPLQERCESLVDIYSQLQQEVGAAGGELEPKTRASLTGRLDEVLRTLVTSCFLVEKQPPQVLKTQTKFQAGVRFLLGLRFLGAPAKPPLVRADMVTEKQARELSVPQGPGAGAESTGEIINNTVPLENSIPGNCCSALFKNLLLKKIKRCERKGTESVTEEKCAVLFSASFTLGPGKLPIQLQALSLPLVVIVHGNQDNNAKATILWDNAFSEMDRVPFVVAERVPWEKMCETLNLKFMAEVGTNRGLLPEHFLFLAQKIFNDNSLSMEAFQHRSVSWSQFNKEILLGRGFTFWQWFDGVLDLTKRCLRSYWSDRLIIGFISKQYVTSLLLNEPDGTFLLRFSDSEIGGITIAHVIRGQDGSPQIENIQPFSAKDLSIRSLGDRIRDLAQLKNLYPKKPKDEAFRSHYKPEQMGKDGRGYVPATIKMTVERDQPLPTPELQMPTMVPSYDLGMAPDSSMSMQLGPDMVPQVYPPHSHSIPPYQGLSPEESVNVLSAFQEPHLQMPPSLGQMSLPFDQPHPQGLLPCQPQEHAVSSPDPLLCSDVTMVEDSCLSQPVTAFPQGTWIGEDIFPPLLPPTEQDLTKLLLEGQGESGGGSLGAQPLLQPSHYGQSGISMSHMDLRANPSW
# [10] = system: HL-60; experiment: Induction of necrosis in p53-deficient human HL60 cells at 50 uM after 6 hrs by FITC-conjugated annexinV/PI-based flow cytometric analysis; type: functional, cell-based; outline: as §2
# [11] = target: Signal transducer and activator of transcription 3 (Homo sapiens) (UniProt P40763); experiment: Inhibition of STAT3 Ser727 phosphorylation in p53-deficient human HL60 cells at 20 to 50 uM after 6 hrs by Western blot analysis; type: cell-based; settings: HL-60
# [12] = system: HL-60; experiment: Anticancer activity against human HL60 cells after 48 hrs by MTT assay; type: functional, cell-based; settings: HL-60, 48 h
# Outline: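 Cell proliferation measured by MTT. Cells are incubated with each analog for 48 h at the indicated concentrations, then MTT reduction is read as an index of viability. OD of the untreated control is taken as 100% viability, and IC50 is derived from this.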
# Sequence of Signal transducer and activator of transcription 3 (Homo sapiens) (P40763 whole entry): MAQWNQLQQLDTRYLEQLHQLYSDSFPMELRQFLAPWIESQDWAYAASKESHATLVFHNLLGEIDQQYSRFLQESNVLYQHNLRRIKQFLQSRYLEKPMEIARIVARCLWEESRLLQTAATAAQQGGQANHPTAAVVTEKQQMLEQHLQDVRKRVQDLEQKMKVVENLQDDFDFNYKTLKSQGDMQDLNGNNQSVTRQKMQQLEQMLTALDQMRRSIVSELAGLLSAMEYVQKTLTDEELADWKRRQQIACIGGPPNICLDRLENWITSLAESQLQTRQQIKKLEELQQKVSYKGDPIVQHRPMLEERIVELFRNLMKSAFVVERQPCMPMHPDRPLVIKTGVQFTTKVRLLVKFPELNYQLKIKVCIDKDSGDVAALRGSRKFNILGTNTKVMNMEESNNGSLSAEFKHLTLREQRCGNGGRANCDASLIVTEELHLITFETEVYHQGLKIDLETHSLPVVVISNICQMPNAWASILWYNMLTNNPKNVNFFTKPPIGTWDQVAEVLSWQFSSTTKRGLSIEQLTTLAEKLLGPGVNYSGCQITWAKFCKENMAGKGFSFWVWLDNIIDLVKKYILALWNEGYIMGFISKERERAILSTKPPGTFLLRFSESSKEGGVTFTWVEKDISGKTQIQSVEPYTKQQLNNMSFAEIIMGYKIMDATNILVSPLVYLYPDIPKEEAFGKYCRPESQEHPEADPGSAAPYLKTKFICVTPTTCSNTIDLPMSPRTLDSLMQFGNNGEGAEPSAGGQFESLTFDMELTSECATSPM
# Sequence of Transcription factor p65 (Homo sapiens) (Q04206 whole entry): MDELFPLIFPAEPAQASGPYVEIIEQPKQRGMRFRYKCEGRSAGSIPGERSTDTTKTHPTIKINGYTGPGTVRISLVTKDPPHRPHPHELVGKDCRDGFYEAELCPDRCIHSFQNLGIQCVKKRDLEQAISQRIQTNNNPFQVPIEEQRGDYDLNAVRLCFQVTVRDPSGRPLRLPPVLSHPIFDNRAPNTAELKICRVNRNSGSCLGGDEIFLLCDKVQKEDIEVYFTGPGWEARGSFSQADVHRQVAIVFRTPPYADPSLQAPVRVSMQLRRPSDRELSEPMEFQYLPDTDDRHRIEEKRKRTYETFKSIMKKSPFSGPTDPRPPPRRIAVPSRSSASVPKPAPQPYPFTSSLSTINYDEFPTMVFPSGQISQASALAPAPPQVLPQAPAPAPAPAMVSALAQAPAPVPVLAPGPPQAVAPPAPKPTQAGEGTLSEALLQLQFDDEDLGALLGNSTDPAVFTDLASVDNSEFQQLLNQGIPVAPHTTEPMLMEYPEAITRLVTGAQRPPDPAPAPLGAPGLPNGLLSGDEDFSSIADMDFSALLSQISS
compound,measurement,setting,value
CCCC(=O)O[C@@H]1CC[C@@]2(C)[C@@H](CC[C@]3(C)[C@@H]2C(=O)C=C2[C@@H]4[C@@H](C)[C@H](C)CC[C@]4(C)CC[C@]23C)[C@@]1(C)C(=O)O,inhibition,[1],Active
same,inhibition of growth at 50 µM,[2],93%
same,inhibition of growth at 50 µM,[3],96%
same,Activity,[4],32%
same,inhibition,[5],Active
same,Activity,[6],80%
same,inhibition,[7],90%
same,inhibition of growth at 50 µM,[8],97%
same,inhibition,[9],Active
same,Activity,[10],inactive
same,inhibition,[11],Active
same,IC50,[12],11 µM
